Assay results: ChEMBL document CHEMBL1122150, “Synthesis and biological activity of benzothiazolo- and benzoxazolo[3,2-a]quinolinium salts” (1982)

Assays:
P388 [1] = assay: Percentage of treated /control was determined against P-388 leukemia in […] mice, at a dose of 100 mg/kg; format: functional, Mus musculus
Outline: (§1)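 Female BDF1 mice bearing P-388 ascitic leukemia, run per standard NCI protocol. Single ip dose on day 1, suspended in 0.9% NaCl with 0.10% Tween 80 and serially diluted in saline. T/C% = median survival time of treated mice / median survival of controls × 100. 5-Fluorouracil at 200 mg/kg as positive control. Groups of 6; mean of three tests.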

HeLa = assay: The cytotoxic activity was determined against HeLa cell line; format: functional, Mus musculus; details: Homo sapiens, read-out: ED50 (the source's name)
Outline: (§2)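 KB or HeLa monolayers were grown in Eagle's MEM with 10% fetal calf serum and subcultured every 6–7 days. Drugs were suspended in sterile 0.5% carboxymethylcellulose. 6-Mercaptopurine at 1 μM was the positive control in every run. Cytotoxic concentration is expressed in μg/mL.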

KB = assay: The cytotoxic activity was determined against KB cell line.; format: functional, Mus musculus; details: Homo sapiens, read-out: ED50 (the source's name); outline: as §2
Mus musculus [2] = assay: Antitumor activity against Ehrlich Ascites tumor after intraperitoneal administration at a dose of 250 mg/kg in mice; 6/6; format: functional
Mus musculus [3] = assay: Antitumor activity against Ehrlich Ascites tumor after intraperitoneal administration at a dose of 400 mg/kg in mice; 0/6; format: functional
Mus musculus [4] = assay: Antitumor activity against Ehrlich Ascites tumor after intraperitoneal administration at a dose of 90 mg/kg in mice; 3/5; format: functional
Mus musculus [5] = assay: Antitumor activity against P-388 ascitic leukemia in mice, at a dose of 200 mg/kg; 6/6; format: functional
Mus musculus [6] = assay: Antitumor activity against P-388 ascitic leukemia in mice, at a dose of 400 mg/kg; 0/6; format: functional
Mus musculus [7] = assay: No of survivors was determined for Ehrlich Ascites tumor after intraperitoneal administration at a dose of 100 mg/kg in mice; 6/6; format: functional
Mus musculus [8] = assay: No of survivors was determined for P-388 ascitic leukemia in mice, at a dose of 100 mg/kg; 6/6; format: functional
Mus musculus [9] = assay: Long term survivors/no of treated mice was determined for Ehrlich Ascites tumor after intraperitoneal administration at a dose of 100 mg/kg in mice; 12/12; format: functional
Mus musculus [10] = assay: Antitumor activity against Ehrlich Ascites tumor after intraperitoneal administration at a dose of 150 mg/kg in mice; 6/6; format: functional
Mus musculus [11] = assay: Percentage of treated /control was determined against P-388 ascitic leukemia in […] mice, at a dose of 200 mg/kg; format: functional; outline: as §1
Mus musculus [12] = assay: Percentage of treated /control was determined against P-388 ascitic leukemia in mice, at a dose of 100 mg/kg; format: functional; outline: as §1
Mus musculus [13] = assay: Percentage of treated /control was determined for Ehrlich Ascites tumor after intraperitoneal administration at a dose of 100 mg/kg in mice; format: functional
Outline: (§3)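 Female Albino Swiss mice, five to six weight-matched per group, implanted ip with 1×10^6 viable Ehrlich ascites cells (Trypan blue count). Single ip dose 24 h after implantation (day 1), suspended in 0.9% NaCl with 0.10% Tween 80 and serially diluted in saline. T/C% read at day 12. Survival followed 60 days. Mean of three tests (two at 90 and 100 mg/kg).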

Mus musculus [14] = assay: Percentage of treated /control was determined for Ehrlich Ascites tumor after intraperitoneal administration at a dose of 150 mg/kg in mice; format: functional; outline: as §3
Mus musculus [15] = assay: Percentage of treated /control was determined for Ehrlich Ascites tumor after intraperitoneal administration at a dose of 200 mg/kg in mice; format: functional; outline: as §3
Mus musculus [16] = assay: Percentage of treated /control was determined for Ehrlich Ascites tumor after intraperitoneal administration at a dose of 250 mg/kg in mice; format: functional; outline: as §3
Mus musculus [17] = assay: Percentage of treated /control was determined for Ehrlich Ascites tumor after intraperitoneal administration at a dose of 90 mg/kg in mice; format: functional; outline: as §3
Mus musculus [18] = assay: Antitumor activity against Ehrlich Ascites tumor after intraperitoneal administration at a dose of 200 mg/kg in mice; 6/6; format: functional
Mus musculus [19] = assay: Number of toxic death/ no of treated mice was determined for Ehrlich Ascites tumor after intraperitoneal administration at a dose of 400 mg/kg in mice; 6/6; format: functional
Mus musculus [20] = assay: Number of toxic death/ no of treated was determined for P-388 ascitic leukemia in mice, at a dose of 400 mg/kg; 6/6; format: functional
Mus musculus [21] = assay: Long term survivors/no of treated mice was determined for Ehrlich Ascites tumor after intraperitoneal administration at a dose of 90 mg/kg in mice; 5/10; format: functional
Mus musculus [22] = assay: Long term survivors/no of treated mice was determined for Ehrlich Ascites tumor after intraperitoneal administration at a dose of 250 mg/kg in mice; 15/18
Mus musculus [23] = assay: Long term survivors/no of treated mice was determined for Ehrlich Ascites tumor after intraperitoneal administration at a dose of 200 mg/kg in mice; 18/18
Mus musculus [24] = assay: Long term survivors/no of treated mice was determined for Ehrlich Ascites tumor after intraperitoneal administration at a dose of 150 mg/kg in mice; 15/18
P388 [25] = assay: Percentage of treated /control was determined against P-388 leukemia in […] mice, at a dose of 320 mg/kg; format: functional, Mus musculus

COc1cc2c[n+](C)c3c4cc5c(cc4ccc3c2cc1OC)OCO5.[Cl-] [NITIDINE CHLORIDE]
T/C (P388 [1]): 129%

O=[N+]([O-])c1ccc2c(ccc3sc4ccccc4[n+]32)c1.[O-][Cl+3]([O-])([O-])[O-]
EC50 (HeLa): 0.9 µg/mL | EC50 (KB): 0.6 µg/mL | Survival (Mus musculus [2]): 6 | Survival (Mus musculus [3]): 0 | Survival (Mus musculus [4]): 3 | Survival (Mus musculus [5]): 6 | Survival (Mus musculus [6]): 0 | Survival (Mus musculus [7]): 6 | Survival (Mus musculus [8]): 6 | LTS (Mus musculus [9]): 12 | Survival (Mus musculus [10]): 6 | T/C (Mus musculus [11]): 218% | T/C (Mus musculus [12]): 153% | T/C (Mus musculus [13]): 35.8% | T/C (Mus musculus [14]): -0.4% | T/C (Mus musculus [15]): -6.2% | T/C (Mus musculus [16]): -2.5% | T/C (Mus musculus [17]): 57.3% | Survival (Mus musculus [18]): 6 | Toxicity (Mus musculus [19]): 6 | Toxicity (Mus musculus [20]): 6 | LTS (Mus musculus [21]): 5 | LTS (Mus musculus [22]): 15 | LTS (Mus musculus [23]): 18 | LTS (Mus musculus [24]): 15

COc1cc2c(ccc3c4cc(OC)c(OC)cc4c[n+](C)c23)cc1O.[Cl-] [FAGARONINE]
EC50 (KB): 0.7 µg/mL | T/C (P388 [25]): 290%

O=[N+]([O-])c1ccc2c(ccc3oc4ccccc4[n+]32)c1.[O-][Cl+3]([O-])([O-])[O-]
EC50 (HeLa): 15 µg/mL | EC50 (KB): 12 µg/mL
